# Compounds with a hit are over-represented: about 2.9% of the library has one in this group of screens.
# UBC9 SUMO inh: SUMOylation inhibition; AID 2006; P63279; inhibition, % at 35 µM; 0.36% of 290,000 active; HTRF SUMOylation assay, SAE1/SAE2 + UBC9, in vitro; in the data active = inhibition above about 50%, passing the limit was not always enough
# Target sequence (P63279 whole entry, looked up): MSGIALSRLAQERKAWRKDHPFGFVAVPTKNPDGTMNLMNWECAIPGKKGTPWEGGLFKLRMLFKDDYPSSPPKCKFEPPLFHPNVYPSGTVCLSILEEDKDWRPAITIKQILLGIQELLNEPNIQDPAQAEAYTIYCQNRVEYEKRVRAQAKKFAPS
# NALP1 inh: blocks the NALP1 inflammasome reconstituted in yeast; S. cerevisiae NALP1/ASC/caspase-1 growth, X-gal OD620, 72 h; inhibition, % at 10 µM; 0.61% of 280,000 active; AID 2071; in the data active = inhibition mostly above about 24%, no sharp cut-off; inactive = mostly below about 32%
# VIM-2 inh: inhibitors of Pseudomonas aeruginosa VIM-2 metallo-beta-lactamase; purified VIM-2, nitrocefin hydrolysis, epi-absorbance fluorescence; inhibition, % at 5.6 µM; 0.89% of 290,000 active; AID 1527;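 active = inhibition above the mean of all tested compounds plus 3 SD, cutoff set per screening run, cut at about 7.5% in these data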;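 also: red hydrolysis product quenches plate fluorescence so inhibitors raise well fluorescence; 0% = enzyme with DMSO and 100% = DMSO without enzyme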
# Mot1-301 SUMO: blocks SUMOylation pathway, rescuing yeast Mot1-301 growth. S. cerevisiae Mot1-301 growth rescue, ATP luminescence, 38.5C; percent above DMSO median, 100 means doubled. growth rescue, % at 18.8 µM. 1% of 320,000 active. AID 2716;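 active = every valid replicate shows activation above 250% relative to neutral control wells; inactive = the rest, any valid replicate at or below 250%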;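 also: OY570 slx delta 5 strain wells were the positive control but not used for scaling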
# FID counter: counter-screen for HCV NS3 helicase inhibitors: DNA intercalator displacement; DNA fluorescent intercalator displacement, fluorescence; inhibition, % at 7.9 µM; 0.17% of 290,000 active; in the data active = inhibition above about 37%;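 also: 0% = vehicle and 100% = reference compound; higher means more ethidium bromide displaced from hairpin DNA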
# IMP-1 inhibitor: inhibitors of Pseudomonas aeruginosa IMP-1 metallo-beta-lactamase. purified IMP-1, nitrocefin hydrolysis, epi-absorbance fluorescence. inhibition, % at 5.6 µM. 0.45% of 290,000 active;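 active = inhibition above the mean plus 3 SD of all compounds in the same screening run, cut at about 4.5% in these data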;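 also: 0% = IMP-1 with DMSO and 100% = DMSO wells lacking enzyme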
#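 System: Purified IMP-1 | Read-out basis: Percent enzyme inhibition | Controls: IMP-1 with DMSO as 0%, enzyme-free DMSO as 100% | Replicates: One well per compound | Doses: 5.6 µM nominal single concentration | Detection: Epi-absorbance fluorescence, 480 nm excitation, 530 nm emission | Incubation: 25 °C, 15 min preincubation, 25 min reaction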
# An asterisk follows results filed as active; ? = inconclusive; / = no result given.
SMILES,UBC9 SUMO inh,NALP1 inh,VIM-2 inh,Mot1-301 SUMO,FID counter,IMP-1 inhibitor
COC(=O)c1ccc2nc(C)cc(Nc3ccc(N(C)C)cc3)c2c1,-14,14,8.3*,6,8,-5
O=C(NC1CCCCC1)C(c1ccccc1F)N(Cc1ccco1)C(=O)c1ccccn1 (stereo not drawn),14,1,1,310*,-31,-3
CCOC(=O)/C=c1\s/c(=C\c2ccc3c(c2)OCCO3)c(=O)n1CC(=O)NCC1CCCO1 (stereo not drawn),40,8,3,387,-5,4.7*
O=C(CN1CCC(NC(=O)c2ccccc2F)CC1)Nc1ccc2c(c1)OCO2,6,-6,1,667*,8,-2
Nc1c(Cl)ncnc1N/N=C/c1ccccn1,24,94*,-5,11,-3,-1
COc1ccc(/C=C(\NC(=O)c2ccccc2)C(=O)NCCC(=O)O)cc1,15,8,-2,-18,-7,-5
CCOC(=O)/C=c1\s/c(=C\c2c(OCC)ccc3ccccc23)c(=O)n1CC(=O)NCC1CCCO1 (stereo not drawn),6,-2,-1,-1,-23,-4
O=C1CN(C(=O)COc2ccccc2)c2ccccc2N1,19,11,-1,139,-11,-1
O=C(N/N=C/c1cc(Br)cc(Br)c1O)c1ccncc1,/,-4,0,13,-7,4
CN1CCC(N(C)C(=O)CCc2nc3ccccc3n2-c2ccccc2)CC1,8,-7,-3,5,16,-3
CCC[C@@H](CN[C@@H](CNC)[C@H](C)CC)NCC1CCC(C(C)(C)C)CC1 (stereo partly drawn),5,12,-3,-28,40*,2
COC1=C(Nc2ccccc2OC)C(=O)c2ccccc2C1=O,63,/,10.0*,9,2,1
C=CCC1c2cccc(C(=O)O)c2C(=O)N1c1cccc(C)c1 (stereo not drawn),2,7,11*,1,-11,-6
COc1ccc(C[C@H]2CN3C(=NC[C@H]3C)N2CCNC(=O)c2ccc(C)c(Br)c2)cc1,-3,5,-3,2,40*,-3
Cc1cc(NC(=O)CSCc2nc(-c3cccc(F)c3)oc2C)no1,5,40*,-5,-13,-16,-4
CCOC(=O)N1CCN(C(=O)CCC2CCCC2)CC1,12,8,-2,14,-15,-2
Cc1cc(N2CCN(C(=O)c3ccco3)CC2)c2ccccc2n1,1,-7,-2,-2,-4,-2
Nc1ccc(Cc2ccc(N)c(O)c2)cc1O,?,-5,-3,/,-2,-3
CSC(=NCCCN1CCOCC1)NS(=O)(=O)c1cccs1,7,32*,-3,/,1,-3
N=c1c(S(=O)(=O)c2ccccc2)cc2c(=O)n3ccccc3nc2n1Cc1ccco1,50*,22,2,1,-4,-2
O=C1/C(=C2\C(=O)N(Cc3ccc(F)cc3)c3ccccc32)SC(=S)N1CCS(=O)(=O)O,18,-2,-1,1,39*,-2
Cc1cc(N2C(=O)c3ccc(C(=O)Nc4ccc(CC(=O)O)cc4)cc3C2=O)no1,-4,21,2,-5,1,-1
Cc1cccc(C(=O)Oc2c(Br)cc(Br)cc2/C=N/NC(=O)c2ccncc2)c1,12,28*,-2,9,-2,-2
COc1ccccc1N(CC(=O)Nc1ccccc1C(=O)N1CCOCC1)S(C)(=O)=O,-8,-1,-3,-7,-8,-3
COc1ccc2nc(C)cc(N/N=C/c3ccc(F)cc3)c2c1,-14,18,8.6*,-24,23,-4
SMILES,UBC9 SUMO inh,NALP1 inh,VIM-2 inh,Mot1-301 SUMO,FID counter,IMP-1 inhibitor
Cc1nc(CN(C)C(=O)c2ccccc2OC2CCN(S(C)(=O)=O)CC2)cs1,11,-2,0,6,-12,-1
COc1cc(NC(=O)COC(=O)CCCC2=NS(=O)(=O)c3ccccc3N2)cc(OC)c1,/,24,-4,333*,-22,0
Nc1ccc2nc(-c3ccc(-c4nc5ccc(N)cc5[nH]4)cc3)[nH]c2c1,62*,5,-3,122,52*,-4
CC(=O)/C=C(\C)N=Nc1c(O)[nH]c2ccccc12,-3,-4,2,-13,-12,-2
O=C1C=C(Nc2ccccc2)c2ccccc2C1=O,/,0,-2,/,5,-2
CC(=O)c1ccc(Nc2cc(C)nc3c(C)cc(C)cc23)cc1,6,25,8.0*,-14,4,-3
Cc1ccc(Nc2cc(C)nc3ccc(C)cc23)cc1,0,26,10.0*,6,11,3
CNc1ccc(Br)cc1C(O)c1ccccc1 (stereo not drawn),3,13,1,-29,0,-1
CC1(C)CC(=O)/C(=C\c2cccc([N+](=O)[O-])c2)C(C)(C)N1,3,67*,0,-18,5,-1
COc1ccccc1CCC(=O)NNC(=O)c1ccc(Br)cc1,9,0,-5,0,-11,-4
Cc1ccc(S(=O)(=O)c2cc3c(=O)n4ccccc4nc3n(CCc3ccccc3)c2=N)cc1,-3,32*,3,-2,6,-1
NC(N)=Nc1cc2ccccc2c2ccccc12,86*,5,0,10,19,-2
CCOC(=O)N1CCN(c2cc(NCCO)c([N+](=O)[O-])c3nonc23)CC1,29,10,-1,-7,4,-3
O=C(NNc1ccccc1)C(=O)NNS(=O)(=O)c1ccc([N+](=O)[O-])cc1,-10,2,-2,368*,13,-3
CCOc1ccc(-c2cc(C(=O)O)c3ccccc3n2)cc1,43,10,-3,-1,1,0
COc1cccc(OC)c1C(=O)OCCCOC(=O)c1c(OC)cccc1OC,-10,28*,-2,-25,-55,-1
CCCCNC(=O)CSc1nnc(Cc2ccccc2)n1CC1CCCO1 (stereo not drawn),5,7,-1,6,-15,-3
CCCn1c(C)cc(C(=O)COc2ccc(S(=O)(=O)N(CC)CC)cc2[N+](=O)[O-])c1C,11,8,-3,154,-13,-2
CC(=O)Nc1ccc(S(=O)(=O)NNC(=O)c2cccc([N+](=O)[O-])c2)cc1,2,-5,-2,-4,1,-3
COC(=O)c1ccc(NS(=O)(=O)c2cc3c4c(c2)CCC(=O)N4CCC3)cc1,/,/,/,-15,/,/
Cc1ccc(NC(=O)CN(C)S(=O)(=O)c2cccc3nsnc23)cc1,14,34,-2,10,-4,-1
CC(=O)Nc1ccc(S(=O)(=O)NNc2ccc([N+](=O)[O-])cc2)cc1,7,-4,0,296*,3,-4
CCOc1ccc(S(=O)(=O)n2nc(C)cc2C)cc1,5,5,-2,-13,-3,-4
CCn1nc(Cc2cccc3ccccc23)c(C#N)c1N,/,/,/,-3,/,/

# Source: PubChem BioAssay (several laboratories)
